Legend:
[1] = Antiviral activity against Measles virus Edmonston infected in african green monkey Vero cells after 20 hrs by luciferase reporter gene assay; type: functional, cell-based, Measles virus strain Edmonston; settings: Measles morbillivirus
In short: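 Cells seeded at 3×10^4/well and incubated 20 h, then infected with Renilla luciferase-expressing recombinant MeV-Edmonston (recMeV-ren) at MOI 0.2 TCID50/cell. Luciferase substrate added 28 h post-infection; bioluminescence read to quantify reporter expression.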

[2] = system: Influenza A virus; experiment: Antiviral activity against Influenza A virus WSN/1933 (H1N1) infected in human 293T cells after 20 hrs by luciferase reporter gene assay; type: functional, organism-based; settings: A/WSN/1933(H1N1), HEK-293T
In short: (§1)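 293T cells were transfected with an IAV firefly-luciferase minigenome reporter plasmid (1 µg/10^5 cells), cryopreserved 28 h post-transfection, thawed, and seeded at 3×10^4 cells/well. After 20 h they were infected with TPCK-trypsin-activated IAV (MOI 0.1 pfu/cell). Luciferase bioluminescence was read 28 h post-infection after adding Bright-Glo or Dual-Glo substrate.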

[3] = system: Respiratory syncytial virus; experiment: Antiviral activity against Respiratory syncytial virus by firefly luciferase reporter gene assay; type: functional, organism-based; settings: human respiratory syncytial virus
[4] = system: Influenza A virus; experiment: Antiviral activity against Influenza A virus A/Aichi/1968(H3N2) by firefly luciferase reporter gene assay; type: functional, organism-based; in short: as §1
[5] = system: Influenza A virus; experiment: Antiviral activity against Influenza A virus A/sw/Texas/2009(H1N1) virus by firefly luciferase reporter gene assay; type: functional, organism-based; in short: as §1
[6] = Half life in hamster liver S9 fraction; type: ADME, subcellular; settings: cricetinae
[7] = system: Liver; experiment: (§2) Half life in human liver S9 fraction; type: ADME, subcellular; settings: s9
[8] = Solubility of the compound at pH 7.4; type: physicochemical; settings: buffer
[9] = as §2; type: ADME, subcellular; settings: liver S9 fraction

CCOC(=O)Cn1c(-c2nonc2NC(=O)c2ccccc2F)nc2ccccc21
EC50 [1]: 0.023 µM
EC50 [2]: 0.012 µM
EC50 [3]: 0.14 µM
EC50 [4]: 0.05 µM
EC50 [5]: 0.1 µM

C#CCn1c([S+](=O)([O-])Cc2ccc(F)cc2)nc(-c2ccccc2)c1-c1ccccc1
half-life [6]: < 2.5 min
t1/2 [7]: 19 min
EC50 [1]: 0.74 µM
EC50 [2]: 0.5 µM
EC50 [3]: 0.45 µM
EC50 [4]: 0.92 µM
EC50 [5]: 0.2 µM

COc1ccc(-n2c(SC(C)C(=O)Nc3ccc(C)cc3Cl)nc3ccccc32)cc1 (stereo unspecified)
EC50 [3]: 0.07 µM
EC50 [5]: 0.04 µM

Cn1c(S(=O)(=O)C(F)(F)c2ccccc2)nc(-c2ccccc2)c1-c1ccccc1
EC50 [1]: > 10 µM
EC50 [2]: > 10 µM

Cn1c(S(=O)(=O)C(F)(F)c2ccc(F)cc2)nc(-c2ccc(F)cc2)c1-c1ccc(F)cc1
half-life [6]: 54 min
t1/2 [7]: > 90 min
EC50 [1]: > 10 µM
EC50 [2]: > 10 µM

Cn1c(S(=O)(=O)Nc2ccccc2)nc(-c2ccccc2)c1-c1ccccc1
half-life [6]: < 2.5 min
t1/2 [7]: 27 min
EC50 [1]: > 10 µM
EC50 [2]: > 10 µM

Cn1c(C(=O)Nc2ccccc2F)nc(-c2ccccc2)c1-c1ccccc1
EC50 [1]: 9 µM
EC50 [2]: 10 µM

Cn1c(C(=O)Nc2ccccc2[N+](=O)[O-])nc(-c2ccccc2)c1-c1ccccc1
EC50 [1]: 9 µM
EC50 [2]: 6 µM

Cn1c(C(=O)Cc2ccccc2)nc(-c2ccccc2)c1-c1ccccc1
half-life [6]: 5 min
t1/2 [7]: > 90 min
EC50 [1]: > 10 µM
EC50 [2]: 10 µM

Cn1c(C(O)Cc2ccccc2)nc(-c2ccccc2)c1-c1ccccc1 (stereo unspecified)
EC50 [1]: > 10 µM
EC50 [2]: > 10 µM

Cn1c(CCc2ccccc2)nc(-c2ccccc2)c1-c1ccccc1
EC50 [1]: 6 µM
EC50 [2]: 10 µM

CN(Cc1nc(-c2ccccc2)c(-c2ccccc2)n1C)c1ccccc1
solubility [8]: < 15 µg/mL
half-life [6]: < 5 min
t1/2 [7]: 165 min
EC50 [1]: 0.91 µM
EC50 [2]: 0.88 µM

CN(Cc1nc(-c2ccccc2)c(-c2ccccc2)n1C)c1ccc(O)cc1
EC50 [1]: 10 µM
EC50 [2]: 10 µM

CN(Cc1nc(-c2ccccc2)c(-c2ccccc2)n1C)c1ccccc1C(=O)O
solubility [8]: > 300 µg/mL
EC50 [1]: 3 µM
EC50 [2]: 3 µM

CN(Cc1nc(-c2ccccc2)c(-c2ccccc2)n1C)c1ccccn1
EC50 [1]: 10 µM
EC50 [2]: 10 µM

Cn1c(CN(Cc2ccccc2)c2ccccc2)nc(-c2ccccc2)c1-c1ccccc1
EC50 [1]: > 10 µM
EC50 [2]: > 10 µM

CCN(Cc1nc(-c2ccccc2)c(-c2ccccc2)n1C)c1ccccc1
EC50 [1]: 10 µM
EC50 [2]: 10 µM

CCOC(=O)Cn1c(-c2ncsc2NC(=O)c2c(F)cccc2F)nc2ccccc21
EC50 [1]: 10 µM
EC50 [2]: 10 µM

CC(C)n1c(-c2csc(NC(=O)c3c(F)cccc3F)n2)nc2ccccc21
EC50 [1]: 10 µM
EC50 [2]: 4 µM

O=C(O)Cn1c(-c2csc(NC(=O)c3c(F)cccc3F)n2)nc2ccccc21
EC50 [1]: > 10 µM
EC50 [2]: > 10 µM

Cn1cc(NC(=O)c2ccccc2F)c(-c2nc3ccccc3[nH]2)n1
EC50 [1]: > 10 µM
EC50 [2]: > 10 µM

Nc1ccc(C(=O)Cn2c(-c3nccnc3NC(=O)c3ccccc3)nc3ccccc32)cc1
EC50 [1]: > 10 µM
EC50 [2]: > 10 µM

O=S(=O)(Cc1ccccc1)c1nc(-c2ccccc2)c(-c2ccccc2)[nH]1
half-life [6]: < 2.5 min
t1/2 [7]: 14 min
EC50 [1]: > 10 µM
EC50 [2]: > 10 µM

Cn1c(S(=O)(=O)Cc2ccccc2)nc(-c2ccccc2)c1-c1ccccc1
half-life [6]: < 2.5 min
half-life [9]: 2 min
EC50 [1]: 4 µM
EC50 [2]: 0.3 µM

Cn1c(S(=O)(=O)Cc2ccc(F)cc2)nc(-c2ccc(F)cc2)c1-c1ccc(F)cc1
half-life [6]: < 2.5 min
t1/2 [7]: < 2.5 min
EC50 [1]: > 10 µM
EC50 [2]: > 10 µM

CCn1c(S(=O)(=O)Cc2ccccc2)nc(-c2ccccc2)c1-c1ccccc1
EC50 [1]: 1 µM
EC50 [2]: 2 µM

O=S(=O)(Cc1ccccc1)c1nc(-c2ccccc2)c(-c2ccccc2)n1Cc1ccccc1
EC50 [1]: > 10 µM
EC50 [2]: 10 µM

C=CCn1c(S(=O)(=O)Cc2ccc(F)cc2)nc(-c2ccccc2)c1-c1ccccc1
EC50 [1]: 4.6 µM
EC50 [2]: 4.2 µM

Cn1c(S(=O)(=O)Cc2ccncc2)nc(-c2ccccc2)c1-c1ccccc1
EC50 [1]: > 10 µM
EC50 [2]: > 10 µM

Cn1c(S(=O)(=O)Cc2cccnc2)nc(-c2ccccc2)c1-c1ccccc1
EC50 [1]: 9 µM
EC50 [2]: > 10 µM

Cn1c(S(=O)(=O)Cc2ccc(F)cc2)nc(-c2ccc(F)cc2)c1-c1ccncc1
EC50 [1]: > 10 µM
EC50 [2]: > 10 µM

Cn1c(S(=O)(=O)Cc2ccc(F)cc2)nc(-c2ccc(F)cc2)c1-c1cccnc1
EC50 [1]: > 10 µM
EC50 [2]: > 10 µM

Cn1c(SCc2ccccc2)nc(-c2ccccc2)c1-c1ccccc1
half-life [6]: 3 min
t1/2 [7]: 15 min
EC50 [1]: 6 µM
EC50 [2]: 0.4 µM

O=C(Nc1nonc1-c1nc2ccccc2[nH]1)c1ccccc1F
EC50 [1]: > 10 µM
EC50 [2]: > 10 µM

Nc1ccc(C(=O)Cn2c(-c3nonc3NC(=O)c3ccccc3F)nc3ccccc32)cc1
EC50 [1]: 0.4 µM
EC50 [2]: 0.7 µM

Reference: ChEMBL document CHEMBL2406922, “Synthesis and Metabolic Studies of Host Directed Inhibitors for Anti Viral Therapy” (ACS Med Chem Lett, 2013)
